Experimental findings from ChEMBL document CHEMBL1125399, “Perfluorocarbon-based antidiabetic agents” (1992) are described below.

The species entered for test [1] is Mus musculus. The experiment in a line: Percent plasma glucose concentration of drug treated mice (ob/ob) relative to vehicle control animals. It counts as functional. The gist of the method:
(§1)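 Female ob/ob mice, 10 weeks old, fed ad libitum, in groups of 7–11. Dosed po once daily for 4 days in 0.5% methyl cellulose vehicle. Decapitated the next morning; 0.1 mL blood into saline with Trasylol and EDTA; plasma glucose by autoanalyzer. Reciprocal-transformed (y = 160/x) harmonic mean given as % of vehicle. Bonferroni-adjusted comparisons.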

For test [2], the system named is Mus musculus. In words: Effect on the mean heart weight of mice on day 1 (pre) of swiss CD-1 mice (charles river), in groups of six dosed orally once per day for 4 days with 50 mg/kg of compound; expressed as mg/10 g body weight. The format is functional. To be noted: route oral.
Test [3] deals with Mus musculus. The experiment in a line: Effect on the mean body weight of mice on day 5 (post) of swiss CD-1 mice (charles river), in groups of six dosed orally once per day for 4 days with 50 mg/kg of compound. It counts as functional. To be noted: route oral. The method in brief: (§2)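 Swiss CD-1 mice (20–25 g) in groups of six; vehicle controls in three cages of three. Compound 50 mg/kg or vehicle (2% Tween 80/saline) given by gavage each afternoon for 4 consecutive days. Body weight taken before dosing (day 1) and on the morning of day 5. Mice were then killed under halothane and heart and liver weighed, per 10 g body weight. Bonferroni t test.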

Test [4] deals with Mus musculus. In words: Effect on the mean body weight of mice on day 1 (pre) of swiss CD-1 mice (charles river), in groups of six dosed orally once per day for 4 days with 50 mg/kg of compound. It counts as functional. Particulars: route oral. The gist of the method:
as §2

Test [5] concerns Mus musculus. In words: Effect on the mean liver weight of mice on day 1 (pre) of swiss CD-1 mice (charles river), in groups of six dosed orally once per day for 4 days with 50 mg/kg of compound; expressed as mg/10 g body weight. The format is functional. Particulars: route oral.
In test [6] the test system is Mus musculus. In words: Percent plasma glucose concentration of drug treated mice (ob/ob) relative to vehicle control animals following 75 mg/kg administration. The format is functional. The method in brief: as §1
Test [7] concerns Mus musculus. In words: Effect on the mean body weight of mice on day 1 (pre) of swiss CD-1 mice (charles river), in groups of six dosed orally once per day for 4 days with 50 mg/kg of compound; […]. The format is functional. To be noted: route oral.
The subject of test [8] is Mus musculus. In words: Percent plasma glucose concentration of drug treated mice (ob/ob) relative to vehicle control animals was determined at the dose of 75 mg/kg.

The compound `O=C(Nc1ccc(Cc2nn[nH]n2)cc1)C(F)(F)C(F)(F)C(F)(F)C(F)(F)C(F)(F)C(F)(F)C(F)(F)F` returned an Activity in the test listed under Mus musculus [1] of 66%. Also, the Heart weight in the test on Mus musculus [2] was determined as 39 mg 10g-1. In addition, the results for the Body weight in the test with Mus musculus [3] and in the test on Mus musculus [4] were 31.4 g and 30.5 g, respectively. In the test with Mus musculus [5], this compound displayed a Liver weight of 1.25 g 10g-1.

Take `Cl.Nc1ccc(Cc2nn[nH]n2)cc1`: in the test with Mus musculus [6], the Activity is on record as 93%. In the test with Mus musculus [2], this compound registered a Heart weight of 43 mg 10g-1. Moreover, the values for the Body weight in the test with Mus musculus [7] and in the test with Mus musculus [3] were 29.8 g and 30.1 g, respectively. In the test with Mus musculus [5], the Liver weight is 0.591 g 10g-1.

Regarding `CCCCCCCC(=O)NNC(=O)C(F)(F)C(F)(F)C(F)(F)C(F)(F)C(F)(F)C(F)(F)C(F)(F)F`, the Activity in the test with Mus musculus [6] was found to be 74%. Further, the Heart weight in the test on Mus musculus [2] is reported as 37 mg 10g-1. The Body weight in the test with Mus musculus [3] and with Mus musculus [4] was 30.6 g throughout. The Liver weight with Mus musculus [5] amounted to 1.44 g 10g-1.

Compound `FC(F)(F)C(F)(F)C(F)(F)C(F)(F)C(F)(F)C(F)(F)C(F)(F)CNc1ccc(Cc2nn[nH]n2)cc1` yielded an Activity in the test with Mus musculus [6] of 57%. The Heart weight with Mus musculus [2] was 39 mg 10g-1. Also, the values for the Body weight with Mus musculus [3] and in the test on Mus musculus [4] were 31.2 g and 30.3 g, respectively. This compound displayed a Liver weight in the test with Mus musculus [5] of 0.856 g 10g-1.

As to `CCCCN(Cc1ccccc1)C(=O)C(F)(F)C(F)(F)C(F)(F)C(F)(F)C(F)(F)C(F)(F)C(F)(F)F`, in the test with Mus musculus [6], the Activity worked out at 61%. Further, the Heart weight with Mus musculus [2] is 40 mg 10g-1. Moreover, the Body weight with Mus musculus [3] turned out to be 31.1 g; with Mus musculus [4] it was 30.8 g. The same compound had a Liver weight in the test on Mus musculus [5] of 1.18 g 10g-1.

Consider `CCCC(=O)Nc1ccc(Cc2nn[nH]n2)cc1`, for which the Activity in the test with Mus musculus [6] was 108%.

Turning to `FC(F)C(F)(F)C(F)(F)C(F)(F)C(F)(F)C(F)(F)C(F)(F)F`, in the test with Mus musculus [6], the Activity was determined as 90%.

As to `O=C(Nc1ccc(Cc2nn[n-]n2)cc1)C(F)(F)C(F)(F)C(F)(F)F.[Na+]`, the Activity in the test on Mus musculus [8] worked out at 67%.

`CN(C(=O)C(F)(F)C(F)(F)C(F)(F)C(F)(F)C(F)(F)C(F)(F)C(F)(F)F)c1ccc(Cc2nnnn2C)cc1` showed an Activity in the test listed under Mus musculus [1] of 67%. Besides, the Heart weight in the test on Mus musculus [2] came to 41 mg 10g-1. Further, the Body weight was 31.1 g in the test on Mus musculus [3] and 29.9 g with Mus musculus [4]. Besides, in the test with Mus musculus [5], the Liver weight was 0.942 g 10g-1.

`O=C(Nc1ccc(Cc2nnn(Cc3ccccc3)n2)cc1)C(F)(F)C(F)(F)C(F)(F)C(F)(F)C(F)(F)C(F)(F)C(F)(F)F` yielded an Activity in the test listed under Mus musculus [1] of 68%. In the test with Mus musculus [2], this compound came in with a Heart weight of 41 mg 10g-1. Further, the Body weight with Mus musculus [3] is given as 31.4 g; in the test with Mus musculus [4], 30.3 g. The Liver weight in the test with Mus musculus [5] was 0.787 g 10g-1.

In the test with Mus musculus [6], `CCCCCCC(F)(F)C(=O)Nc1ccc(Cc2nn[nH]n2)cc1` returned an Activity of 80%. In the test with Mus musculus [2], the Heart weight is 43 mg 10g-1. The Body weight is on record as 31.7 g in the test with Mus musculus [3] and 30.4 g with Mus musculus [4]. In the test with Mus musculus [5], this compound yielded a Liver weight of 0.671 g 10g-1.

For the compound `O=C(N(Cc1ccccc1)c1ccc(Cc2nn[nH]n2)cc1)C(F)(F)C(F)(F)C(F)(F)C(F)(F)C(F)(F)C(F)(F)C(F)(F)C(F)(F)F`, the Activity in the test listed under Mus musculus [1] is listed as 55%. This compound showed a Heart weight in the test on Mus musculus [2] of 39 mg 10g-1. The Body weight in the test on Mus musculus [3] was 31.3 g; with Mus musculus [4], 29.8 g. Besides, the Liver weight in the test on Mus musculus [5] is 1.11 g 10g-1.

`O=C(Nc1ccncc1)C(F)(F)C(F)(F)C(F)(F)C(F)(F)C(F)(F)C(F)(F)C(F)(F)F`: the Activity in the test filed under Mus musculus [1] was found to be 66%. Further, the Heart weight in the test on Mus musculus [2] was found to be 39 mg 10g-1. In addition, the results for the Body weight in the test on Mus musculus [3] and in the test with Mus musculus [4] were 32.4 g and 30.7 g, respectively. In the test with Mus musculus [5], the Liver weight worked out at 1.08 g 10g-1.
